Experimental data: ChEMBL document CHEMBL2158000 (Bioorg Med Chem Lett, 2012)

Key:
[1] = target: T1, Amine oxidase [flavin-containing] A (Homo sapiens, UniProt P21397); experiment: Inhibition of human recombinant MAOA using kynuramine as substrate assessed as formation of 4-hydroxyquinoline after 20 mins by fluorescence spectrophotometry
T1 sequence (P21397 whole entry): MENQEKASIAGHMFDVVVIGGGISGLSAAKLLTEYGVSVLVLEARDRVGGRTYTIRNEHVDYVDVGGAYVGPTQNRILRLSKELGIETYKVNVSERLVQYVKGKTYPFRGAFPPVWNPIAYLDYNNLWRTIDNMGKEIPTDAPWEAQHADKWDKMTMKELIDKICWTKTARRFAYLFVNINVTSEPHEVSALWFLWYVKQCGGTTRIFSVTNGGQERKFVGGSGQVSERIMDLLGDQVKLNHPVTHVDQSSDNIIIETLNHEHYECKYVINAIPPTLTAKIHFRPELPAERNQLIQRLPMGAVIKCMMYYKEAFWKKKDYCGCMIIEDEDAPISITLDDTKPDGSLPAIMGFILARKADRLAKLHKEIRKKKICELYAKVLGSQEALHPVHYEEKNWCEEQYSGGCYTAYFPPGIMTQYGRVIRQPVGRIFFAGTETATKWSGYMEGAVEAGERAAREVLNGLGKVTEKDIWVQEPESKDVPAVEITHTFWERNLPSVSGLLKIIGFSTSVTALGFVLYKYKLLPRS

[2] = target: T2, Amine oxidase [flavin-containing] B (Homo sapiens, UniProt P27338); experiment: Inhibition of human recombinant MAOB using kynuramine as substrate assessed as formation of 4-hydroxyquinoline after 20 mins by fluorescence spectrophotometry
T2 sequence (P27338 whole entry): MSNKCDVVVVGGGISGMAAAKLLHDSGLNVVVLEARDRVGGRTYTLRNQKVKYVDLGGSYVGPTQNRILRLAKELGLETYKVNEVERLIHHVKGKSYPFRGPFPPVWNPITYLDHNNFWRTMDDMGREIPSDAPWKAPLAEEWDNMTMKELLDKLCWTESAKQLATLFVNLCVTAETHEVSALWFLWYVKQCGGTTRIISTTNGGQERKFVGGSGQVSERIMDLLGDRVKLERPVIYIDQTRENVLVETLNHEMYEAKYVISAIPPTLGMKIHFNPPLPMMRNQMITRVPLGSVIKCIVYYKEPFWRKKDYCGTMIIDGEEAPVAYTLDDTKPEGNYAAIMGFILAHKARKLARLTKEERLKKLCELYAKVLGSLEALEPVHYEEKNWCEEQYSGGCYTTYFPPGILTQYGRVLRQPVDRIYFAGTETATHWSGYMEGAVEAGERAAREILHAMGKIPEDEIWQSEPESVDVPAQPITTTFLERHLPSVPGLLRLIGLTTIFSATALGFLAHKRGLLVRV

Homo sapiens = organism: Homo sapiens; experiment: Selectivity index, ratio of IC50 for human recombinant MAOA to IC50 for human recombinant MAOB
[3] = target: T2, Amine oxidase [flavin-containing] B; experiment: Reversible inhibition of human recombinant MAOB using kynuramine as substrate assessed as residual activity at 100 times IC50 preincubated for 30 mins followed by 100 fold dilution measured after 20 mins by fluorescence spectrophotometry relative to control
Procedure, shortened: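 MAO-B was preincubated with inhibitor at 10× and 100× IC50 for 30 min, then diluted to 0.1× and 1× IC50. Residual activity was measured by fluorometry of 4-hydroxyquinoline from kynuramine and expressed as % of control. Irreversible reference inhibitor was at 10× IC50, diluted to 0.1× IC50.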

| Structure (SMILES) | IC50 [1] [nM] | IC50 [2] [nM] | Ratio IC50 (Homo sapiens) | Activity [3] [%] |
| --- | --- | --- | --- | --- |
| O=C1NC(=O)c2cc(Sc3ccccc3)ccc21 | 8030 | 986 | 8.1 | – |
| O=C1NC(=O)c2cc(SC3CCCCC3)ccc21 | 1030 | 179 | 5.8 | – |
| O=C1NC(=O)c2cc(SCc3ccccc3)ccc21 | 1920 | 4.5 | 427 | 28 |
| O=C1NC(=O)c2cc(Sc3ccc(Br)cc3)ccc21 | 1010 | 364 | 2.8 | – |
| O=C1NC(=O)c2cc(SCc3ccc(Cl)cc3)ccc21 | 506 | 5.6 | 90 | – |

Further compounds by falling IC50 [1], results first:

| IC50 [1] [nM] | IC50 [2] [nM] | Ratio IC50 (Homo sapiens) | Activity [3] [%] | Structure (SMILES) |
| --- | --- | --- | --- | --- |
| 2270 | 30 | 76 | – | O=C1NC(=O)c2cc(SCCc3ccccc3)ccc21 |
| 1680 | 457 | 3.7 | – | O=C1NC(=O)c2cc(Sc3ccc(Cl)cc3)ccc21 |
| 1630 | 20 | 82 | – | COc1ccc(CSc2ccc3c(c2)C(=O)NC3=O)cc1 |
| 958 | 6.8 | 141 | – | O=C1NC(=O)c2cc(SCc3ccc(F)cc3)ccc21 |
| 380 | 15 | 26 | – | CC(C)CCSc1ccc2c(c1)C(=O)NC2=O |
| 273 | 7.4 | 37 | – | O=C1NC(=O)c2cc(SCc3ccc(Br)cc3)ccc21 |
